Experiment [1] relates to Protein cereblon/Epidermal growth factor receptor (Homo sapiens), P00533+Q96SW2 [UNDEFINED MUTATION]. The experiment can be described thus: Protac activity at CRBN/EGFR exon19 deletion/T790M mutant in human PC-9 cells transfected with BRCA1 assessed as induction of EGFR degradation at 1 to 1000 nM measured after 16 hrs by Western blot assay. The experiment is classed as cell-based. Conditions: dose 1-1000 nM. The essentials: (§1)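 Cells seeded at 1-3X10^5/well and treated one day later with compounds at the concentrations and times given. Lysed in RIPA buffer with protease inhibitors. 15 µg protein run on 8% SDS-PAGE, transferred to nitrocellulose, probed for EGFR or phospho-EGFR, ECL detection. Lung lines kept in RPMI 1640 with 10% fetal calf serum, 37 °C, 5% CO2. DC50 is an estimated value. Repeated more than 3 times.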

Experiment [2] relates to NCI-H1975. The experiment can be described thus: Antiproliferative activity against human NCI-H1975 cells assessed as inhibition of cell growth measured after 72 hrs by CCK-8 assay. It counts as functional, cell-based. Conditions: NCI-H1975, 72 h. The essentials:
(§2)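 Cells seeded at 3000 cells/well in 96-well plates and treated with graded compound concentrations one day later for 72 h. CCK-8 was added for 1–4 h and absorbance read at 450 nm. Lung cancer lines were kept in RPMI 1640 with 10% fetal calf serum at 37 °C and 5% CO₂.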

Experiment [3] has as its system Protein cereblon/Epidermal growth factor receptor (Homo sapiens), P00533+Q96SW2 [L858R,T790M]. The experiment can be described thus: Protac activity at CRBN/EGFR L858R/T790M mutant in human NCI-H1975 cells assessed as induction of EGFR degradation at 0.3 uM pre-incubated for 2 hrs in the presence of MLN4924 and measured after 16 hrs by Western blot assay. It counts as cell-based. Particulars: time 18.0 hrs.

Experiment [4] deals with Protein cereblon/Epidermal growth factor receptor (Homo sapiens), P00533+Q96SW2 [UNDEFINED MUTATION]. The experiment can be described thus: Protac activity at CRBN/EGFR exon 19 deletion mutant in human PC-9 cells assessed as induction of EGFR degradation at >10 nM measured after 48 hrs by Western blot assay. The experiment is classed as cell-based. Particulars: dose nM >10, time 48.0 hrs. The essentials: as §1

In experiment [5] the target is T1, Protein cereblon/Epidermal growth factor receptor (Homo sapiens, UniProt P00533+Q96SW2). The experiment can be described thus: Protac activity at CRBN/EGFR in human PB1 cells assessed as induction of EGFR degradation by Western blot assay. It counts as cell-based.
The test system of experiment [6] is Protein cereblon/Epidermal growth factor receptor (Homo sapiens), P00533+Q96SW2 [UNDEFINED MUTATION]. The experiment can be described thus: Protac activity at CRBN/EGFR exon19 deletion/T790M mutant in human PC-9 cells transfected with BRCA1 assessed as induction of EGFR degradation at 1 to 1000 nM measured after 48 hrs by Western blot assay. The experiment is classed as cell-based. Conditions: dose 1-1000 nM. In short, it runs like this:
as §1

The test system of experiment [7] is Protein cereblon/Epidermal growth factor receptor (Homo sapiens), P00533+Q96SW2 [L858R,T790M]. Nature of the experiment: Protac activity at CRBN/EGFR L858R/T790M mutant in human NCI-H1975 cells assessed as increase in cell doubling time at 100 to 300 nM measured after 4 days by […] staining based fluorescence assay. Conditions: dose 100-300 nM, time 4.0 day.
Experiment [8] addresses T1, Protein cereblon/Epidermal growth factor receptor. The experiment can be described thus: Protac activity at CRBN/EGFR in human A549 cells assessed as induction of EGFR degradation by Western blot assay. It counts as cell-based.
Experiment [9] concerns Epidermal growth factor receptor (Homo sapiens), P00533 [L858R,T790M]. The experiment can be described thus: Inhibition of EGFR L858R/T790M mutant phosphorylation in human NCI-H1975 cells at 1 to 100 nM measured after 16 hrs by Western blot assay. It counts as cell-based. Particulars: dose 1-100 nM. The essentials:
as §1

Experiment [10] relates to Protein cereblon/Epidermal growth factor receptor (Homo sapiens), P00533+Q96SW2 [L858R,T790M]. The experiment can be described thus: Protac activity at CRBN/EGFR L858R/T790M mutant in human NCI-H1975 cells assessed as induction of EGFR degradation at 300 nM measured after 8 to 72 hrs by Western blot assay relative to control. Particulars: time 8-72 hrs. It counts as cell-based.

The target in experiment [11] is T1, Protein cereblon/Epidermal growth factor receptor. Nature of the experiment: Protac activity at CRBN/EGFR in human PC-9 cells assessed as induction of EGFR degradation by Western blot assay. The experiment is classed as cell-based.
In another experiment the test system is A549. The experiment can be described thus: Antiproliferative activity against human A549 cells assessed as inhibition of cell growth measured after 72 hrs by CCK-8 assay. The experiment is classed as functional, cell-based. Particulars: A549, 72 h. The essentials: as §2
A further experiment has as its system BJ. Nature of the experiment: Cytotoxicity against human BJ cells assessed as inhibition of cell growth measured after 72 hrs by CCK-8 assay. It counts as cell-based. The essentials: as §2
The subject of experiment [12] is NCI-H1975. The experiment can be described thus: Cell cycle arrest in human NCI-H1975 cells expressing EGFR L858R/T790M mutant assessed as decrease of cell population in S phase at […] measured after 48 hrs by RNaseA/propidium iodide staining based flow cytometry. The experiment is classed as functional. Particulars: dose lower 0.03 nM. In short, it runs like this: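 H1975 cells (1 × 10⁵/well, 6-well plates) treated one day after seeding at the indicated concentrations for 48 h. Washed in cold PBS, fixed in cold ethanol at −20 °C for over 24 h, then stained with PI/RNase for 30 min at 37 °C in the dark. Phase distribution measured by flow cytometry.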

Experiment [13] has as its system NCI-H1975. Nature of the experiment: Induction of apoptosis in human NCI-H1975 cells expressing EGFR L858R/T790M mutant assessed as increase in number of apoptotic cells measured after 72 hrs by Annexin-V/FITC staining based flow cytometry method. The experiment is classed as functional, cell-based. In short, it runs like this: (§3)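 H1975 cells (8 × 10⁴/well, 12-well plates) treated one day after seeding at graded concentrations for 72 h. Collected, stained with Annexin V-FITC, and apoptosis measured by flow cytometry.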

A short description of experiment [14]: Antiproliferative activity against human PB1 cells assessed as inhibition of cell growth measured after 72 hrs by CCK-8 assay. The experiment is classed as functional, cell-based. Conditions: PB1, 72 h. In short, it runs like this:
as §2

The next experiment deals with HCC827. The experiment can be described thus: Antiproliferative activity against human HCC827 cells assessed as inhibition of cell growth measured after 72 hrs by CCK-8 assay. It counts as functional, cell-based. Conditions: HCC827, 72 h. In short, it runs like this:
as §2

The test system of experiment [15] is Protein cereblon/Epidermal growth factor receptor (Homo sapiens), P00533+Q96SW2 [L858R,T790M]. The experiment can be described thus: Protac activity at CRBN/EGFR L858R/T790M mutant in human NCI-H1975 cells assessed as induction of EGFR degradation at 300 nM pretreated for 24 hrs followed by compound washout and subsequent addition of fresh medium by Western blot assay relative to control. It counts as cell-based. The essentials: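 H1975 cells were treated with 300 nM PROTAC for 24 h. Medium was removed, cells were washed 3 times with PBS, and fresh RPMI 1640 with 10% fetal calf serum was added. Cells were harvested at time points up to 72 h after drug removal, and total EGFR was measured by Western blot.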

For experiment [16] the test system is unchanged. The experiment can be described thus: Protac activity at CRBN/EGFR L858R/T790M mutant in human NCI-H1975 cells assessed as increase in ratio of LC3B2 to LC3B1 at 30 to 300 nM measured after 16 hrs by Western blot assay. It counts as cell-based. Particulars: dose 30-300 nM. In short, it runs like this:
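H1975 cells in RPMI 1640 with 10% serum. Autophagy was read by Western blot as the LC3B II/LC3B I ratio. Serum-free medium and rapamycin served as autophagy-inducing positive controls, and rapamycin was also combined with degrader. Where pretreatment applied, compounds were added for 2 h before a 16 h PROTAC treatment.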

In experiment [17] the test system is NCI-H1975. Nature of the experiment: Induction of apoptosis in human NCI-H1975 cells expressing EGFR L858R/T790M mutant assessed as decrease in number of viable cells measured after 72 hrs by Annexin-V/FITC staining based flow cytometry method. The experiment is classed as functional, cell-based. The essentials: as §3
Experiment [18] deals with T1, Protein cereblon/Epidermal growth factor receptor. Nature of the experiment: Protac activity at CRBN/EGFR in mouse BaF3 cells assessed as induction of EGFR degradation by Western blot assay. The experiment is classed as cell-based.
In the next experiment the test system is BaF3. Nature of the experiment: Antiproliferative activity against mouse BaF3 cells assessed as inhibition of cell growth measured after 72 hrs by CCK-8 assay. It counts as functional, cell-based. Conditions: BaF3, 72 h. In short, it runs like this:
as §2

The structures appear in SMILES notation. Calls of active or inactive are those of the source. The calls are words filed in the database; no cut-off is given here.

Data on two molecules can be found in ChEMBL document CHEMBL4825665, “Effective degradation of EGFRL858R+T790M mutant proteins by CRBN-based PROTACs through both proteosome and autophagy/lysosome degradation systems” (Eur J Med Chem, 2021).

With `C=CC(=O)Nc1cc2c(Nc3ccc(F)c(Cl)c3)ncnc2cc1OCCCN1CCN(C(=O)CCCCCCNc2cccc3c2C(=O)N(C2CCC(=O)NC2=O)C3=O)CC1` (centres undefined), the result in experiment [1], in experiment [3] and in [6] was inactive. For the same molecule, the IC50 was 0.0265 µM in the experiment on NCI-H1975 [2]; greater than 10 µM with A549; greater than 10 µM with BJ; 0.0895 µM in experiment [14]; 0.00115 µM in the experiment on HCC827; 0.0513 µM with BaF3. The Activity result in experiment [4] was “Dose-Dependent Effect”; in [10], 98%; in the experiment with NCI-H1975 [17] it was “Dose-Dependent Effect”. Further, the DC50 result was “Not Active” in experiment [5], “Not Active” in experiment [8], 0.03 µM in [11] and 0.1 µM in experiment [18]. The result (in [7]; in [9]; with NCI-H1975 [12]; in the experiment with NCI-H1975 [13]; in [15]; in [16]) was Active.
Regarding `C=CC(=O)Nc1cc2c(Nc3ccc(F)c(Cl)c3)ncnc2cc1OCCCN1CCN(C(=O)CCCCCNc2cccc3c2C(=O)N(C2CCC(=O)NC2=O)C3=O)CC1` (centres undefined), the outcome in experiment [1], in experiment [3] and in [6] was inactive. Besides, the IC50 was 0.0221 µM in the experiment with NCI-H1975 [2]; greater than 10 µM in the experiment on A549; greater than 10 µM in the experiment with BJ; 0.045 µM in experiment [14]; 0.00212 µM with HCC827; 0.0713 µM with BaF3. Besides, the Activity entry was “Dose-Dependent Effect” in [4], 98% in experiment [10] and “Dose-Dependent Effect” with NCI-H1975 [17]. Moreover, the DC50 result in experiment [5] is “Not Active”; in [8], “Not Active”; in [11], 0.1 µM; in experiment [18] it was 0.1 µM. In addition, the result (in experiment [7]; in experiment [9]; in the experiment on NCI-H1975 [12]; in the experiment with NCI-H1975 [13]; in [15]; in [16]) was Active.
